The record followed here is ChEMBL document CHEMBL1177869, “Synthesis and dual PPARalpha/delta agonist effects of 1,4-disubstituted 1,2,3-triazole analogues of GW 501516” (Eur J Med Chem, 2010).

The source made the active and inactive calls. No cut-off for these calls is given here.

Broadly, the EC50 is the midpoint of the concentration-response curve.

One experiment addresses T1, Peroxisome proliferator-activated receptor alpha (Homo sapiens) (UniProt Q07869).
T1 sequence (whole entry): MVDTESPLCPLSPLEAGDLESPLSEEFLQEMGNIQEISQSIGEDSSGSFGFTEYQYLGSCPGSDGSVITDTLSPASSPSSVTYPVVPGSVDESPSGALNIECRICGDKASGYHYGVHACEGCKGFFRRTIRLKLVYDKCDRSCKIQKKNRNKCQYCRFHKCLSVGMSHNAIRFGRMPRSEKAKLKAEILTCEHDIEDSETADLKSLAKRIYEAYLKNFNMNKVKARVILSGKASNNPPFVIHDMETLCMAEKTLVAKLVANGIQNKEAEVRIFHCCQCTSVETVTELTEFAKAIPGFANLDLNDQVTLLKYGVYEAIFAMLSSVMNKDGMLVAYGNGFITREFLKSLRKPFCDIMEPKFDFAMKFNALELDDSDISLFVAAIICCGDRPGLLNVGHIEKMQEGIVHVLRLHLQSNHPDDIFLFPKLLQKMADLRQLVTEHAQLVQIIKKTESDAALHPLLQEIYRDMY
Put plainly: Agonist activity at human PPARalpha ligand binding domain expressed in COS-1 cells co-transfected with Gal4 at 10 uM by luciferase reporter gene assay. It is filed as cell-based. An outline of the steps:
(§1)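 COS-1 cells in DMEM with 10% inactivated FBS, 37 °C, 5% CO2, plated 1 day before lipofectamine transfection. Per well: 320 ng (UAS)5-tk-LUC reporter, 640 ng empty pGL3 basic, 30 ng pSG5-GAL4-hPPAR (α, δ or γ). Compound 10 μM (DMSO negative control) added 5 h post-transfection. Cells kept 24 h, then lysed for luciferase read-out. Positive controls: EHA for PPARα, GW 501516 for PPARδ.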
Take `Cc1cc(SCc2cn(-c3ccc(OC(F)(F)F)c(Cl)c3)nn2)ccc1OCC(=O)O`: the outcome was Active.

In the case of `Cc1cc(SCc2cn(-c3ccc(C(F)(F)F)c(F)c3)nn2)ccc1OCC(=O)O`, the outcome was Active.

In another experiment the target is T2, Peroxisome proliferator-activated receptor delta (Homo sapiens) (UniProt Q03181).
T2 sequence (whole entry): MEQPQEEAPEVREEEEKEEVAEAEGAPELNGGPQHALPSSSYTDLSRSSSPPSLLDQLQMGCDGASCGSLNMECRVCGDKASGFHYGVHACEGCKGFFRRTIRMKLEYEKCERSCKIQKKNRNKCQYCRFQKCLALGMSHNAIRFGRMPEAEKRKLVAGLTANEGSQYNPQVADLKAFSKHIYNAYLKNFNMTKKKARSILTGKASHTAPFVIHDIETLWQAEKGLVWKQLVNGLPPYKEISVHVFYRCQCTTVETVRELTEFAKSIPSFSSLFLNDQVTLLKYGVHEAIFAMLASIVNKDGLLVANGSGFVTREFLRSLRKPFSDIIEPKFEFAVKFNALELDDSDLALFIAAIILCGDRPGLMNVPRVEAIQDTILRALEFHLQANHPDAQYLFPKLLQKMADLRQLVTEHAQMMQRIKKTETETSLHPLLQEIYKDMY
Put plainly: Agonist activity at human PPARdelta ligand binding domain expressed in COS-1 cells co-transfected with Gal4 at 10 uM by luciferase reporter gene assay. The class given is cell-based. The method in brief: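 COS-1 cells in DMEM with 10% inactivated FBS, 37 °C, 5% CO2, plated 1 day before lipofectamine transfection. Per well: 320 ng (UAS)5-tk-LUC reporter, 640 ng empty pGL3 basic, 30 ng pSG5-GAL4-hPPAR (α, δ or γ). Compound 10 μM (DMSO negative control) added 5 h post-transfection. Cells kept 24 h, then lysed for luciferase read-out.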
A general note: A reporter such as luciferase makes a cellular process visible.
As for `Cc1cc(SCc2cn(-c3ccc(OC(F)(F)F)c(Cl)c3)nn2)ccc1OCC(=O)O`, the result was Active.

As to `Cc1cc(SCc2cn(-c3ccc(C(F)(F)F)c(F)c3)nn2)ccc1OCC(=O)O`, the outcome was Active.

In the next experiment the target is T3, Peroxisome proliferator-activated receptor gamma (Homo sapiens) (UniProt P37231).
T3 sequence (whole entry): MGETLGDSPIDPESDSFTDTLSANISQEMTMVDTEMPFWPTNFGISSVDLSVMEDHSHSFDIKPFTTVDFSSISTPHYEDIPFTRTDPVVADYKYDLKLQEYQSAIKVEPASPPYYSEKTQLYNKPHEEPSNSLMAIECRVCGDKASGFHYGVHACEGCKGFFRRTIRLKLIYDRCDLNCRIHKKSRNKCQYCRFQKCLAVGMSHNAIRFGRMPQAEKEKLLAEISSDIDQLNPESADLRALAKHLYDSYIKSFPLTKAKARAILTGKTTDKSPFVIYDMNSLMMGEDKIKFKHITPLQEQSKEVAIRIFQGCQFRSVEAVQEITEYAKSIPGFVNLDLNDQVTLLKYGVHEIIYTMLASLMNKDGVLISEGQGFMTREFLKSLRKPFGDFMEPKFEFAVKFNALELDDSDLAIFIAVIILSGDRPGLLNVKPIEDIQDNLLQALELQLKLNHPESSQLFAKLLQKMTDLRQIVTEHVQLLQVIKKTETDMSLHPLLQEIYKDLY
Put plainly: Agonist activity at human PPARgamma ligand binding domain expressed in COS-1 cells co-transfected with Gal4 at 10 uM by luciferase reporter gene assay. The class given is cell-based. The method in brief:
as §1
In the case of `Cc1cc(SCc2cn(-c3ccc(OC(F)(F)F)c(Cl)c3)nn2)ccc1OCC(=O)O`, the result was inactive.

Turning to `Cc1cc(SCc2cn(-c3ccc(C(F)(F)F)c(F)c3)nn2)ccc1OCC(=O)O`, the result was inactive.

System in the next experiment: not listed separately
Put plainly: Induction of [14C]-oleic acid oxidation in human differentiated skeletal muscle cells assessed as accumulation of oxidized [14C]-oleic acid after 4 hrs by liquid scintillation counting. It is filed as functional. The method in brief:
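Human skeletal muscle myoblasts grown to 70-80% confluence, then differentiated 7 days (DMEM 5.5 mM glucose, 2% FCS, 25 pM insulin). Compound at five concentrations from day 3 (96 h). [1-14C]oleic acid (1 μCi/mL, 100 μM) in DPBS with 10 mM HEPES and 1 mM L-carnitine, 4 h at 37 °C. Filter-trapped CO2 counted by scintillation, normalized to protein. EC50 by non-linear regression. GW 501516 positive control.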
Take `Cc1cc(SCc2sc(-c3ccc(C(F)(F)F)cc3)nc2C)ccc1OCC(=O)O` [GW501516]: the EC50 is 0.07 nM.

As for `Cc1cc(SCc2cn(-c3ccc(OC(F)(F)F)c(F)c3)nn2)ccc1OCC(=O)O`, the EC50 was determined as 1.4 nM.

Regarding `Cc1cc(SCc2cn(-c3ccc(OC(F)(F)F)cc3)nn2)ccc1OCC(=O)O`, the EC50 was 10 nM.

For the compound `Cc1cc(SCc2cn(-c3ccc(OC(F)(F)F)c(Cl)c3)nn2)ccc1OCC(=O)O`, the EC50 is 12 nM.

As for `Cc1cc(SCc2cn(-c3ccc(C(F)(F)F)c(F)c3)nn2)ccc1OCC(=O)O`, the EC50 turned out to be 0.85 nM.

Consider `Cc1cc(SCc2cn(-c3ccc(C(F)(F)F)cc3)nn2)ccc1OCC(=O)O`, for which the EC50 turned out to be 1.8 nM.
